Results as given in PMC13077713 (Journal of medicinal chemistry, 2025).
Where “and” joins values, the source holds several entries; their conditions need not be identical. Equal entries are not always repeated. Where two headings read alike, the source gives them in different places.

Columns and labels:
[1] = test system: HBV DNA production in HepAD38 cells; assay: Anti-HBV activity; type: cell-based, Hepatitis B virus (HBV); settings: for times less potent than GLP-26: HepAD38 vs GLP-26
[2] = test system: human peripheral blood mononuclear (PBM) cells; assay: Cytotoxicity, CellTiter 96 cell proliferation assay, PBM cells; type: cell-based; settings: read-out: Cytotoxicity, CC50 PBM; PBM cells
[3] = test system: human T lymphoblast (CEM) cells; assay: Cytotoxicity, CellTiter 96 cell proliferation assay, CEM cells; type: cell-based; settings: read-out: Cytotoxicity, CC50 CEM; CEM cells
[4] = test system: African green monkey kidney (Vero) cells; assay: Cytotoxicity, CellTiter 96 cell proliferation assay, Vero cells; type: cell-based; settings: read-out: Cytotoxicity, CC50 Vero; Vero cells
[5] = test system: human hepatocellular carcinoma (HepG2) cells; assay: Cytotoxicity, CellTiter 96 cell proliferation assay, HepG2 cells; type: cell-based; settings: read-out: Cytotoxicity, CC50 HepG2; HepG2 cells
[6] = Cytotoxicity, CellTiter 96 cell proliferation assay, PBM cells; type: cell-based, human; settings: human, peripheral blood mononuclear (PBM) cells
[7] = Cytotoxicity, CellTiter 96 cell proliferation assay, CEM cells; type: cell-based, human; settings: human, CEM T lymphoblast cells
[8] = Cytotoxicity, CellTiter 96 cell proliferation assay, Vero cells; type: cell-based, African green monkey; settings: African green monkey, Vero kidney cells
[9] = Cytotoxicity, CellTiter 96 cell proliferation assay, HepG2 cells; type: cell-based, human; settings: human, HepG2 hepatocellular carcinoma cells
Cp149 dimers [10] = target: T1, Cp149 dimers (Hepatitis B virus genotype D subtype ayw, UniProt P03146); assay: Mass photometry of Cp149 capsid assembly in the presence of CAM; type: biochemical, Hepatitis B virus (HBV); settings: ρ = 3, assembled at 30 μM subunits, diluted to 0.18 μM; 57% without CAM
T1 sequence (P03146 1-149): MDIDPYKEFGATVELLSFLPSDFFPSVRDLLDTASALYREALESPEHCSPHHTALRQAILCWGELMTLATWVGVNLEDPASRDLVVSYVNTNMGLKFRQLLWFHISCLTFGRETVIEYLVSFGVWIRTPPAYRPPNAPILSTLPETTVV

Cp149 dimers [11] = target: T1, Cp149 dimers; assay: Static SAXS of Cp149 capsid assembly in the presence of CAM; type: biochemical, Hepatitis B virus (HBV); settings: ρ = 3, undiluted sample, 30 μM dimers; 1.54 cm^−1 without CAM
Cp149 dimers [12] = target: T1, Cp149 dimers; assay: Cryo-electron microscopy classification of Cp149 capsids assembled with CAM; type: biochemical, Hepatitis B virus (HBV); settings: ρ = 3 (90 μM), 30 μM Cp149
Procedure, shortened: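 Cp149 was expressed in E. coli BL21 and purified as capsids. These were dissociated with 3 M urea and taken to subunits by SEC. Assembly was triggered manually by mixing 30 μM (1 mg/ml) dimers in 1 mM DTT, 20 mM Tris-HCl pH 7.5 with 200 mM ammonium acetate, with or without 90 μM CAM (ρ = 3). Samples were concentrated 11-fold, imaged by cryo-EM, and particles 2D-classified.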

Cp149 dimers [13] = target: T1, Cp149 dimers; settings: for Rgw (mean radius of gyration, plateau) / 〈N〉w∞ (mean aggregation number at equilibrium) / Associated timescale of Rgw / Associated timescale of 〈N〉w: ρ = 3, 30 μM subunits, 200 mM ammonium acetate; for Rgw (mean radius of gyration, plateau): 37°C, ρ = 0: 176 ± 6 Å; for 〈N〉w∞ (mean aggregation number at equilibrium): ρ = 0: 156 ± 6; for Associated timescale of Rgw: ρ = 0: 237 ± 62 ms; for Associated timescale of 〈N〉w: ρ = 0: 699 ± 138 ms
[14] = target: preassembled HBV capsids (Cp149 protein) (Hepatitis B virus genotype D subtype ayw, UniProt P03146); settings: 20 μM CAM
preassembled HBV capsids (Cp149 protein), sequence (P03146 1-149): as above

[15] = read-out: Anti-HBV activity EC50, HBV DNA production, HepAD38 cells
[16] = read-out: Anti-HBV activity EC90, HBV DNA production, HepAD38 cells
[17] = Hepatitis B virus, HePAD38, read-out: Anti-HBV activity EC50
[18] = Hepatitis B virus, HePAD38, read-out: Anti-HBV activity EC90

| SMILES | EC50 [1, 15] | EC90 [1, 16] | CC50 [2] | CC50 [3] | CC50 [4] | CC50 [5] | other results |
| --- | --- | --- | --- | --- | --- | --- | --- |
| Cc1c(C(=O)C(=O)NCc2cn(CCCCCCn3cc(CNC(=O)C(=O)c4c(C)c(C(=O)Nc5ccc(F)c(F)c5)n(C)c4C)nn3)nn2)c(C)n(C)c1C(=O)Nc1ccc(F)c(F)c1 [Compound 6a, 4,4’-(2,2’-(((Hexane-1,6-diylbis(1H-1,2,3-triazole-1,4-diyl))bis(methylene))bis(azanediyl))bis(2-oxoacetyl))bis(N-(3,4-difluorophenyl)-1,3,5-trimethyl-1H-pyrrole-2-carboxamide)] | 0.285 ± 0.021 µM | > 10 µM | > 100 µM | > 100 µM | > 100 µM | > 100 µM |  |
| Cc1c(C(=O)C(=O)NCc2cn(CCCCCCCCn3cc(CNC(=O)C(=O)c4c(C)c(C(=O)Nc5ccc(F)c(F)c5)n(C)c4C)nn3)nn2)c(C)n(C)c1C(=O)Nc1ccc(F)c(F)c1 [Compound 6b, 4,4’-(2,2’-(((Octane-1,8-diylbis(1H-1,2,3-triazole-1,4-diyl))bis(methylene))bis(azanediyl))bis(2-oxoacetyl))bis(N-(3,4-difluorophenyl)-1,3,5-trimethyl-1H-pyrrole-2-carboxamide)] | 0.438 ± 0.211 µM | 5.52 µM | > 100 µM | > 100 µM | > 100 µM | > 100 µM |  |
| Cc1c(C(=O)C(=O)NCc2cn(CCCCCCCCCCn3cc(CNC(=O)C(=O)c4c(C)c(C(=O)Nc5ccc(F)c(F)c5)n(C)c4C)nn3)nn2)c(C)n(C)c1C(=O)Nc1ccc(F)c(F)c1 [Compound 6c, 4,4’-(2,2’-(((Decane-1,10-diylbis(1H-1,2,3-triazole-1,4-diyl))bis(methylene))bis(azanediyl))bis (2-oxoacetyl))bis(N-(3,4-difluorophenyl)-1,3,5-trimethyl-1H-pyrrole-2-carboxamide)] | 0.004 ± 0.001 µM | 0.14 ± 0.11 µM | > 100 µM | > 100 µM | > 100 µM | > 100 µM |  |
| Cc1c(C(=O)C(=O)NCc2cn(CCCCCCCCCCCCn3cc(CNC(=O)C(=O)c4c(C)c(C(=O)Nc5ccc(F)c(F)c5)n(C)c4C)nn3)nn2)c(C)n(C)c1C(=O)Nc1ccc(F)c(F)c1 [Compound 6d, 4,4’-(2,2’-(((Dodecane-1,12-diylbis(1H-1,2,3-triazole-1,4-diyl))bis (methylene))bis(azanediyl))bis(2-oxoacetyl))bis(N-(3,4-difluorophenyl)-1,3,5-trimethyl-1H-pyrrole-2-carboxamide)] | 0.0001 µM | 0.008 ± 0.001 µM | 63.4 ± 40.6 µM | 42.8 ± 0.6 µM | > 100 µM | > 100 µM | times more potent than reference compound GLP-26 ([1]; HepAD38 EC50 vs GLP-26): 80 times |
| Cc1c(C(=O)C(=O)NCc2cn(CCCCCCCCCCCCCCCCn3cc(CNC(=O)C(=O)c4c(C)c(C(=O)Nc5ccc(F)c(F)c5)n(C)c4C)nn3)nn2)c(C)n(C)c1C(=O)Nc1ccc(F)c(F)c1 [Compound 6f, 4,4’-(2,2’-(((Hexadecane-1,16-diylbis(1H-1,2,3-triazole-1,4-diyl))bis(methylene))bis(azanediyl))bis(2-oxoacetyl))bis(N-(3,4-difluorophenyl)-1,3,5-trimethyl-1H-pyrrole-2-carboxamide)] | 0.018 ± 0.011 µM | 0.13 ± 0.06 µM | > 100 µM | > 100 µM | > 100 µM | > 100 µM | times less potent than GLP-26 [1]: 2–3 times |
| Cc1c(C(=O)C(=O)NCc2cn(CCCCCCCCCCCCCCCCCCn3cc(CNC(=O)C(=O)c4c(C)c(C(=O)Nc5ccc(F)c(F)c5)n(C)c4C)nn3)nn2)c(C)n(C)c1C(=O)Nc1ccc(F)c(F)c1 [Compound 6g, 4,4’-(2,2’-(((Octadecane-1,18-diylbis(1H-1,2,3-triazole-1,4-diyl))bis(methylene))bis(azanediyl))bis(2-oxoacetyl))bis(N-(3,4-difluorophenyl)-1,3,5-trimethyl-1H-pyrrole-2-carboxamide)] | 0.025 ± 0.024 µM | 0.38 ± 0.01 µM | > 100 µM | > 100 µM | > 100 µM | > 100 µM | times less potent than GLP-26 [1]: 2–3 times |
| Cc1c(C(=O)C(=O)NCc2c[nH]nn2)c(C)n(C)c1C(=O)Nc1ccc(F)c(F)c1 [Compound 7, 4-(2-(((1H-1,2,3-triazol-4-yl)methyl)amino)-2-oxoacetyl)-N-(3,4-difluorophenyl)-1,3,5-trimethyl-1H-pyrrole-2-carboxamide] |  |  |  |  |  |  | EC50 [1, 17]: 0.047 ± 0.042 µM; EC90 [1, 18]: 0.58 ± 0.03 µM; SI: Selectivity index ([1]; toxicity in HepG2 / activity in HepAD38): >2128; CC50 [6]: 74 ± 14 µM; CC50 [7]: 67.8 ± 19.6 µM; CC50 [8]: > 100 µM; CC50 [9]: > 100 µM |
| CCCCCCCCCCCCn1cc(CNC(=O)C(=O)c2c(C)c(C(=O)Nc3ccc(F)c(F)c3)n(C)c2C)nn1 [Compound 10, N-(3,4-difluorophenyl)-4-(2-(((1-dodecyl-1H-1,2,3-triazol-4-yl)methyl)amino)-2-oxoacetyl)-1,3,5-trimethyl-1H-pyrrole-2-carboxamide] |  |  |  |  |  |  | EC50 [1, 17]: 0.307 ± 0.153 µM; EC90 [1, 18]: 0.97 ± 0.13 µM; CC50 [6]: 1.6 ± 0.6 µM; CC50 [7]: 9.9 ± 4.6 µM; CC50 [8]: 10.4 ± 9 µM; CC50 [9]: 30.5 ± 25.6 µM |
| C#CCNC(=O)C(=O)c1c(C)c(C(=O)Nc2ccc(F)c(F)c2)n(C)c1C [GLP-26] | 0.008 ± 0.001 µM | 0.07 ± 0.02 µM | > 100 µM | > 100 µM | 30.5 ± 6.7 µM | > 100 µM | capsid-sized events (Cp149 dimers [10]): 27%; SAXS intensity at zero angle I(0) (Cp149 dimers [11]): 1.86 cm⁻¹; larger objects with an ellipsoidal appearance (2D classification) (Cp149 dimers [12]): 17.5%; objects that appeared to be T = 3 capsids (2D classification) (Cp149 dimers [12]): 1.8%; objects very similar to T = 4 capsids (2D classification) (Cp149 dimers [12]): 81.3%; Subunit binding energies −Δg (Cp149 dimers [13]): 10.4 kT; Rgw (mean radius of gyration, plateau) (Cp149 dimers [13]): 180 Å and 180 ± 1Å; 〈N〉w∞ (mean aggregation number at equilibrium) (Cp149 dimers [13]): 190 and 190 ± 11; Associated timescale of Rgw (Cp149 dimers [13]): 116 ± 63 ms; Associated timescale of 〈N〉w (Cp149 dimers [13]): 487 ± 178 ms; Radius (DLS, table) ([14]; 7.5 μM Cp149, 30 min, 1% DMSO control 24.6 ± 3.4): 53.0 ± 13.6 nM; PD (polydispersity) ([14]; 7.5 μM Cp149, 30 min, 1% DMSO control 32.3 ± 18.6): 26.8 ± 9.8%; average particle radius (DLS, text) ([14]; 1% DMSO control 24.6 nm): 53.0 nm |
| Cc1cc(NC(=O)c2cccc(S(=O)(=O)N[C@H]3CCOC3)c2)ccc1F [JNJ-632] |  |  |  |  |  |  | Subunit binding energies −Δg (Cp149 dimers [13]): 15.8 kT; Rgw (mean radius of gyration, plateau) (Cp149 dimers [13]): 176 ± 0.5 Å; 〈N〉w∞ (mean aggregation number at equilibrium) (Cp149 dimers [13]): 150 ± 4; Associated timescale of Rgw (Cp149 dimers [13]): 100 ± 24 ms; Associated timescale of 〈N〉w (Cp149 dimers [13]): 273 ± 46 ms |
